Reference: ChEMBL document CHEMBL4007505 (J Med Chem, 2017)
Calls of active or inactive are those of the source.

What was measured:
[1] = target: T1, Alpha-1B adrenergic receptor (Homo sapiens, UniProt P35368); experiment: Displacement of [3H]Prazosin from human adrenergic alpha1B receptor
T1 sequence (P35368 whole entry): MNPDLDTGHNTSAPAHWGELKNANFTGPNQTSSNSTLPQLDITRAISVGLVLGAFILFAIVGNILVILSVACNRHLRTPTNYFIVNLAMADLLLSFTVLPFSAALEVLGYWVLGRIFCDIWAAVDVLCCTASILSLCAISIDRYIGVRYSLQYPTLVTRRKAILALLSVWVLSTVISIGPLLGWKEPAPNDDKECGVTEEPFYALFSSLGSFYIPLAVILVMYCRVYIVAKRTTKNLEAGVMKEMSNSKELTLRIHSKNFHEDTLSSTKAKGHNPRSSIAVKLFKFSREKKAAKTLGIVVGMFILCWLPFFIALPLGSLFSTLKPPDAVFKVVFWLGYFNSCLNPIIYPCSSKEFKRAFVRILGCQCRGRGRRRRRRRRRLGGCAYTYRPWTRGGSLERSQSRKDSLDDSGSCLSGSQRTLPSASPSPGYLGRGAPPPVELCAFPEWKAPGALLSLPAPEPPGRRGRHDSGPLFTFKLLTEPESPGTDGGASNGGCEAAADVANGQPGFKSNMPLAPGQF

[2] = target: T2, Alpha-1A adrenergic receptor (Homo sapiens, UniProt P35348); experiment: Displacement of [3H]Prazosin from human adrenergic alpha1A receptor
T2 sequence (P35348 whole entry): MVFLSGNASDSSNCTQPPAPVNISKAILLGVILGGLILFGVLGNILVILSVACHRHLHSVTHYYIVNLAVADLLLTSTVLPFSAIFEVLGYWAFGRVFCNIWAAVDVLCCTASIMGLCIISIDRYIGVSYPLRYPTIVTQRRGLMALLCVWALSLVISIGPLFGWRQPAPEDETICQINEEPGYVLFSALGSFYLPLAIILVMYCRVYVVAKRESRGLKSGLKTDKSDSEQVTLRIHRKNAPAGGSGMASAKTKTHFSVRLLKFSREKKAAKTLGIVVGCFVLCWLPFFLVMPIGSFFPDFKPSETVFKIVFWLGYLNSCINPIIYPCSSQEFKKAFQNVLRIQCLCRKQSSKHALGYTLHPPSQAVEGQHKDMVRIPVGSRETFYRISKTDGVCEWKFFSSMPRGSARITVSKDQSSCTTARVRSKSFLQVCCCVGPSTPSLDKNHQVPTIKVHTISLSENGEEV

[3] = target: Alpha-2A adrenergic receptor (Homo sapiens, UniProt P08913); experiment: Displacement of [3H]Rauwolscine from human adrenergic alpha2A receptor
[4] = target: T3, Sodium-dependent dopamine transporter (Homo sapiens, UniProt Q01959); experiment: Enhancing of [3H]WIN35,428 binding to recombinant human DAT expressed in HEK293 cell membranes at 10 uM pre-incubated for 10 mins before radioligand addition and measured 90 mins after radioligand addition by micro beta scintillation counting analysis relative to control
[5] = target: Alpha-2B adrenergic receptor (Homo sapiens, UniProt P18089); experiment: Displacement of [3H]Rauwolscine from human adrenergic alpha2B receptor
[6] = target: T4, Alpha-2C adrenergic receptor (Homo sapiens, UniProt P18825); experiment: Displacement of [3H]Rauwolscine from human adrenergic alpha2C receptor
T4 sequence (P18825 whole entry): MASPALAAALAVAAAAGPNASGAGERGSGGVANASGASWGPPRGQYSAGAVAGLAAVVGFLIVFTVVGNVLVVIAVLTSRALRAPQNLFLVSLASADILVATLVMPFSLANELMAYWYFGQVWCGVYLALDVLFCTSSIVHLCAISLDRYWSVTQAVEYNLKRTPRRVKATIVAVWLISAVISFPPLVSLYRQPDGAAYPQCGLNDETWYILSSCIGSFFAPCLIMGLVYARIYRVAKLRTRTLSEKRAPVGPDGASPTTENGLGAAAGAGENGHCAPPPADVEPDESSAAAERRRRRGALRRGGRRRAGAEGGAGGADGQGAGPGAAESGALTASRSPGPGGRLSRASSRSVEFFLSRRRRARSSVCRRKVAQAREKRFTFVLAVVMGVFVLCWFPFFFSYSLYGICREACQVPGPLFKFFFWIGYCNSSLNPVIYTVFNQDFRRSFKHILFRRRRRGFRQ

[7] = target: T5, Sodium-dependent noradrenaline transporter (Homo sapiens, UniProt P23975); experiment: Inhibition of [3H]nisoxetine binding to recombinant human NET expressed in HEK293 cell membranes preincubated for 10 mins followed by radioligand addition measured after 90 mins by micro beta scintillation counting analysis
[8] = target: T6, Adenosine receptor A3 (Homo sapiens, UniProt P0DMS8); experiment: Displacement of [125I]N6-(4-amino-3-iodobenzyl)adenosine-5'-N-methyluronamide from human A3AR expressed in HEK293T cells pre-incubated for 10 mins before radioligand addition and measured 90 mins after radioligand addition by micro beta scintillation counting analysis relative to control; assay type: cell-based, HEK-293T
T6 sequence (P0DMS8 whole entry): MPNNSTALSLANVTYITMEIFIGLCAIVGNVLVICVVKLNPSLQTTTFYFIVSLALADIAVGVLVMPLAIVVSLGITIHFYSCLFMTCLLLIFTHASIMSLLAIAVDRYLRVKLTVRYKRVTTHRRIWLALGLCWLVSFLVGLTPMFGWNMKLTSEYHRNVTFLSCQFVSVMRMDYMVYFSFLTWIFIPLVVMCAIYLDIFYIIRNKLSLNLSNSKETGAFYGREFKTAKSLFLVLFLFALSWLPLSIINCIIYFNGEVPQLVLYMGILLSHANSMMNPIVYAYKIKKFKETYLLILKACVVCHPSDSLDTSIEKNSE

[9] = target: T3, Sodium-dependent dopamine transporter; experiment: Inhibition of [3H]WIN35,428 binding to recombinant human DAT expressed in HEK293 cell membranes at 10 uM pre-incubated for 10 mins before radioligand addition and measured 90 mins after radioligand addition by micro beta scintillation counting analysis relative to control
[10] = target: T7, Adenosine receptor A3 (Mus musculus, UniProt Q61618); experiment: Displacement of [125I]N6-(4-amino-3-iodobenzyl)adenosine-5'-N-methyluronamide from mouse A3AR expressed in HEK293T cells pre-incubated for 10 mins before radioligand addition and measured 90 mins after radioligand addition by micro beta scintillation counting analysis relative to control; assay type: cell-based
T7 sequence (Q61618 whole entry): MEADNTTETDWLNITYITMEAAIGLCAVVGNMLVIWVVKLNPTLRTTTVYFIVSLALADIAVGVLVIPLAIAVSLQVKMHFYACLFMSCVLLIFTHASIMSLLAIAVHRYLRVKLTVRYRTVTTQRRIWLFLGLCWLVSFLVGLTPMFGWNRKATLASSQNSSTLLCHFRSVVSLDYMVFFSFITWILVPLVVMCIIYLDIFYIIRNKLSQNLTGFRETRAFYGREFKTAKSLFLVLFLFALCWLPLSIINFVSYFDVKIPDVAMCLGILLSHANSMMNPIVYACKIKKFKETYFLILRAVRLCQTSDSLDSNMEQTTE

[11] = target: T8, Alpha-1D adrenergic receptor (Homo sapiens, UniProt P25100); experiment: Displacement of [3H]Prazosin from human adrenergic alpha1D receptor
T8 sequence (P25100 whole entry): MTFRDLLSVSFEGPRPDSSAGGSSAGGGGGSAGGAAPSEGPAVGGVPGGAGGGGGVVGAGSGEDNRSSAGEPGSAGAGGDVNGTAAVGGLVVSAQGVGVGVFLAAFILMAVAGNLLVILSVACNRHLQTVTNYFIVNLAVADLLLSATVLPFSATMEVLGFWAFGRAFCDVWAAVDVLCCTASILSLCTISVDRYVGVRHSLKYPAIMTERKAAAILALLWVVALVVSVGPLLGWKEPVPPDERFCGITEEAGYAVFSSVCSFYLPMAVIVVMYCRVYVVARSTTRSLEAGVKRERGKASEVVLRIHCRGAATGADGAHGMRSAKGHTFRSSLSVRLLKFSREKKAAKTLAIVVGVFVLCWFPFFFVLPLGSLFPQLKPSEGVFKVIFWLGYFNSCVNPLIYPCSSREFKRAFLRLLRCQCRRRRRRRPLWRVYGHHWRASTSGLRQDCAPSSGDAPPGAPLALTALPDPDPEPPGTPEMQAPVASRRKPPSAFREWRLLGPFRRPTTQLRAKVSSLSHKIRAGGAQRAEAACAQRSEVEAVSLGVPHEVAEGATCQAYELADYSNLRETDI

[12] = test system: Mus musculus; experiment: Antiallodynic activity in mouse chronic constriction injury model of neuropathic pain assessed as time duration of action for increasing in paw withdrawal threshold at 3 umol/kg, po administered on day 7 post injury; assay type: functional
[13] = target: T3, Sodium-dependent dopamine transporter; experiment: Enhancing of [3H]WIN35,428 binding to recombinant human DAT expressed in HEK293 cell membranes pre-incubated for 10 mins before radioligand addition and measured 90 mins after radioligand addition by micro beta scintillation counting analysis relative to control
[14] = target: T9, Sodium-dependent dopamine transporter (Mus musculus, UniProt Q61327); experiment: Inhibition of mouse DAT expressed in HEK293 cells assessed as reduction in [3H]-DA uptake; assay type: cell-based
[15] = target: Sodium-dependent dopamine transporter (Mus musculus) (UniProt Q61327); experiment: (§1) Enhancing of [125I]RTI-55 binding to mouse DAT expressed in HEK293 cells preincubated for 10 mins followed by radioligand addition measured after 90 mins by micro beta scintillation counting analysis; assay type: cell-based
Summary of the method: (§2)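 Membranes preincubated 10 min at room temperature with compound in Krebs-HEPES buffer pH 7.4, then [125I]23 at fixed 45-50 pM for 90 min in the dark, filtered. […] EC50 and % control binding; mean ± SEM.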

[16] = target: T9, Sodium-dependent dopamine transporter; experiment: as §1; assay type: cell-based; summary of the method: as §2
[17] = target: T10, Sodium-dependent serotonin transporter (Homo sapiens, UniProt P31645); experiment: Enhancing of [125I]RTI-55 binding to recombinant human SERT expressed in HEK293 cell membranes preincubated for 10 mins followed by radioligand addition measured after 90 mins by micro beta scintillation counting analysis
[18] = target: T5, Sodium-dependent noradrenaline transporter; experiment: Inhibition of recombinant human NET expressed in HEK293 […] assessed as reduction in [3H]-norepinephrine uptake incubated for 22 mins by micro beta scintillation counting analysis
[19] = target: T5, Sodium-dependent noradrenaline transporter; experiment: Enhancing of [125I]RTI-55 binding to recombinant human NET expressed in HEK293 cell membranes preincubated for 10 mins followed by radioligand addition measured after 90 mins by micro beta scintillation counting analysis; parameters: concentration or dose not given beside the values
[20] = target: T10, Sodium-dependent serotonin transporter; experiment: Enhancing of [3H]mazindol binding to recombinant human SERT expressed in HEK293 cell membranes preincubated for 10 mins followed by radioligand addition measured after 90 mins by micro beta scintillation counting analysis
[21] = target: T3, Sodium-dependent dopamine transporter; experiment: Enhancing of [3H]mazindol binding to recombinant human DAT expressed in HEK293 cell membranes preincubated for 10 mins followed by radioligand addition measured after 90 mins by micro beta scintillation counting analysis; parameters: concentration or dose not given beside the values
Summary of the method: (§3)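 Membranes of HEK-293 cells stably expressing hDAT, hNET or hSERT. […] Compound preincubated 10 min at room temperature, then [125I]23 (40-80 pM final) or [3H]26 (1-3 nM for DAT and NET, 10-13 nM for SERT) added. Incubated 90 min at room temperature in the dark, then filtered. EC50 or Ki; mean ± SEM.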

[22] = target: T3, Sodium-dependent dopamine transporter; experiment: Inhibition of recombinant human DAT expressed in HEK293 cell […] as reduction in [3H]-DA uptake incubated for 22 mins by micro beta scintillation counting analysis
[23] = target: T10, Sodium-dependent serotonin transporter; experiment: Inhibition of recombinant human SERT expressed in HEK293 cell […] as reduction in [3H]5-HT uptake incubated for 22 mins by micro beta scintillation counting analysis
Target sequence in this assay (P31645 whole entry): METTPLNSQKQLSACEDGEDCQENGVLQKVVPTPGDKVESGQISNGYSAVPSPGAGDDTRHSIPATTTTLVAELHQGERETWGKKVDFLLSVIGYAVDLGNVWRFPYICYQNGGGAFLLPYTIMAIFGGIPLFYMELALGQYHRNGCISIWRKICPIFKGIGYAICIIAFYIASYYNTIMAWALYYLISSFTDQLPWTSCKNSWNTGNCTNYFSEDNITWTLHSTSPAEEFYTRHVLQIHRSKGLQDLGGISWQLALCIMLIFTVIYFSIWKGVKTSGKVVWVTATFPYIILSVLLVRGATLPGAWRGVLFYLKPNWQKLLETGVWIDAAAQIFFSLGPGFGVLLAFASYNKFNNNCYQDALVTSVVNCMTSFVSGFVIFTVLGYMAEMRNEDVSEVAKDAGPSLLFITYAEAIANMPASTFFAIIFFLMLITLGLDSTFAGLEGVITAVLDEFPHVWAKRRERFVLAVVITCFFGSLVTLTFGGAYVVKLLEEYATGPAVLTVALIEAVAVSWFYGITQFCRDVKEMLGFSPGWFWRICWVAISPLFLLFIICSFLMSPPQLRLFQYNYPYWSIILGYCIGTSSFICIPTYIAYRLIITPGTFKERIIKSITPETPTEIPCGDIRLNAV

[24] = target: T3, Sodium-dependent dopamine transporter; experiment: Enhancing of [125I]RTI-55 binding to recombinant human DAT expressed in HEK293 cell membranes preincubated for 10 mins followed by radioligand addition measured after 90 mins by micro beta scintillation counting analysis; parameters: concentration or dose not given beside the values; summary of the method: as §3
[25] = target: T5, Sodium-dependent noradrenaline transporter; experiment: Enhancing of [3H]mazindol binding to recombinant human NET expressed in HEK293 cell membranes preincubated for 10 mins followed by radioligand addition measured after 90 mins by micro beta scintillation counting analysis
[26] = target: T9, Sodium-dependent dopamine transporter; experiment: Inhibition of [125I]RTI-55 binding to mouse DAT expressed in HEK293 cells preincubated for 10 mins followed by radioligand addition measured after 90 mins by micro beta scintillation counting analysis; assay type: cell-based

T3 sequence (Q01959 whole entry): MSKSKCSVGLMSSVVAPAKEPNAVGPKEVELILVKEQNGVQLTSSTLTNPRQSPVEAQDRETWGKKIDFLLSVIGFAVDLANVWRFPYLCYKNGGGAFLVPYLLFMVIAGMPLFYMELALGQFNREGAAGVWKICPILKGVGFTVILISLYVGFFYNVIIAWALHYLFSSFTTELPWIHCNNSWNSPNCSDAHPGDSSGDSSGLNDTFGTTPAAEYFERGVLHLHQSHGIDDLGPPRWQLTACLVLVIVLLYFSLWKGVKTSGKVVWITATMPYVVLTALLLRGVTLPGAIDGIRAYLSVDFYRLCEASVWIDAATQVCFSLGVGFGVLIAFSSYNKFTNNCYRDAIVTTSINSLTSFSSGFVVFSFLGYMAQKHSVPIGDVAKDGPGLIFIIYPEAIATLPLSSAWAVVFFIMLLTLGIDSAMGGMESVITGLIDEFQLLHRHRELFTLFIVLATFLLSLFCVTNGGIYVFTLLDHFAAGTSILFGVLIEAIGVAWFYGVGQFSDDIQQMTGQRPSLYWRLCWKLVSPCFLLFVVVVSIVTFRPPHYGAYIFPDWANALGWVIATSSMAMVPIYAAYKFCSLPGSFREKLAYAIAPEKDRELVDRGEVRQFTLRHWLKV
T9 sequence (Q61327 whole entry): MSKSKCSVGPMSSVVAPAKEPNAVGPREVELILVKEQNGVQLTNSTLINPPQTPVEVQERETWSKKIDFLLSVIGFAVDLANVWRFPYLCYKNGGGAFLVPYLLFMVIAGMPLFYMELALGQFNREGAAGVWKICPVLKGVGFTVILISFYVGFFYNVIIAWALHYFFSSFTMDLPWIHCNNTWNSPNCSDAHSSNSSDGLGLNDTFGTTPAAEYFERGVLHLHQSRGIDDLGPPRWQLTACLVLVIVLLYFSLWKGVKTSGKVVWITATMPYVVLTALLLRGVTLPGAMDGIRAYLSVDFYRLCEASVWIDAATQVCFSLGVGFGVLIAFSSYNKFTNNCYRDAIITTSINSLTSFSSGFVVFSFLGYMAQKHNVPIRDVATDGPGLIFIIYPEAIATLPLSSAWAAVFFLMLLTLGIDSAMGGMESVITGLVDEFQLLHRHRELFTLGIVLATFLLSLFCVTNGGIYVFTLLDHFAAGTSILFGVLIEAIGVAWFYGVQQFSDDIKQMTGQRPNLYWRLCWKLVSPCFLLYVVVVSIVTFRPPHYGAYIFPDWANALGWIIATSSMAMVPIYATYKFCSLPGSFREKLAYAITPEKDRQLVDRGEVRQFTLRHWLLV
T5 sequence (P23975 whole entry): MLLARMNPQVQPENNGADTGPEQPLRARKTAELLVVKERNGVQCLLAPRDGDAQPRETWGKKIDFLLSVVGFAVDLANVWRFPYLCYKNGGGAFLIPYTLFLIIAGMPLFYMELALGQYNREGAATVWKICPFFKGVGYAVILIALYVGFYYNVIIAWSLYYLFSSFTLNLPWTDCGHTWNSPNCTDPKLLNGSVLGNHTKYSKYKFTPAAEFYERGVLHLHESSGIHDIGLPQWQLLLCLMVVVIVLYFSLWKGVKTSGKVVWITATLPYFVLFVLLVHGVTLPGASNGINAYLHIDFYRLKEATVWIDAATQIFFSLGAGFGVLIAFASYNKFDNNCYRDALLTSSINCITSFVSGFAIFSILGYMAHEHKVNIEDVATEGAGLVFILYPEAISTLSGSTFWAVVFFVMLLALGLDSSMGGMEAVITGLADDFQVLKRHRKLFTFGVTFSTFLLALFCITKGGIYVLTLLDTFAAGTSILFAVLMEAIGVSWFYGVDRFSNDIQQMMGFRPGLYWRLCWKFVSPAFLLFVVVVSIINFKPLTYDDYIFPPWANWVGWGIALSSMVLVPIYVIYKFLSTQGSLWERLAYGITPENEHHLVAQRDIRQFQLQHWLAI
Sequence of Alpha-2A adrenergic receptor (P08913 whole entry): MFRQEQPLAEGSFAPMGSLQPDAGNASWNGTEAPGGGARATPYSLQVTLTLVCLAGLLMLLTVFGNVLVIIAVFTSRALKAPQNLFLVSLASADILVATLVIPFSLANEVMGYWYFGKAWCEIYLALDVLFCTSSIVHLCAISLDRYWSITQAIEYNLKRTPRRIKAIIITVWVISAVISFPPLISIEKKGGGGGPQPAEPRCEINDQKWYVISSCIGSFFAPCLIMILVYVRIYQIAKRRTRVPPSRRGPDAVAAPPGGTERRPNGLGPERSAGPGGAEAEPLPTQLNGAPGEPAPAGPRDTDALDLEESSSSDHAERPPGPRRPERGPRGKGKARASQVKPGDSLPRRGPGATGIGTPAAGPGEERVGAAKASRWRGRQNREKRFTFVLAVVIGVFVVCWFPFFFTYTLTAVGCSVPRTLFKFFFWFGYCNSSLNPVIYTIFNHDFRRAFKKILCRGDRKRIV
Sequence of Sodium-dependent dopamine transporter (Mus musculus) (Q61327 whole entry): as the sequence (Q61327 whole entry) above
Sequence of Alpha-2B adrenergic receptor (P18089 whole entry): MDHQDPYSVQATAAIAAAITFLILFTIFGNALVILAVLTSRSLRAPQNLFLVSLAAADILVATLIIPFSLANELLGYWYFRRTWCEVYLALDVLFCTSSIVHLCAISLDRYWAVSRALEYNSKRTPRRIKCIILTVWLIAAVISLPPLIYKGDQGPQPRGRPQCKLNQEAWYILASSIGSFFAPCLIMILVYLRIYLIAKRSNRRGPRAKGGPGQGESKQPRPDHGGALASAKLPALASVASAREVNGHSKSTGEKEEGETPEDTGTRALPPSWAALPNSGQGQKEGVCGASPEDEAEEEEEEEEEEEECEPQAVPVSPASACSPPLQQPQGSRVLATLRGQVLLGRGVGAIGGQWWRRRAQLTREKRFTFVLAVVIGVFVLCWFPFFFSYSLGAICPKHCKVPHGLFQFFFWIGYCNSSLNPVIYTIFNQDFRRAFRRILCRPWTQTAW

Structure (SMILES): CCCNc1nc(C#Cc2ccc(Cl)s2)nc2c1ncn2[C@@H]1O[C@H](C(=O)NC)[C@@H](O)[C@H]1O
- Ki [1]: > 10 µM
- Ki [2]: > 10 µM
- Ki [3]: 5 to 10 µM
- Activity [4]: 84%
- Ki [5]: 5 to 10 µM
- Ki [6]: > 10 µM
- Ki [7]: 3.1 µM
- Ki [8]: 0.00625 µM
- inhibition [9]: inactive
- Ki [10]: 0.597 µM
- Ki [11]: > 10 µM
- Time [12]: >6 h
- EC50 [13]: > 1 µM

Structure (SMILES): CNC(=O)[C@@]12C[C@@H]1[C@@H](n1cnc3c(NC)nc(C#Cc4ccc(Cl)s4)nc31)[C@H](O)[C@@H]2O
- IC50 [14]: 2.29 µM
- Emax [15]: 1150%
- EC50 [16]: 2.23 µM
- Activity [17]: inactive
- EC50 ([17]; read-out: EC50): > 10 µM
- IC50 [18]: > 10 µM
- Activity [19]: 386%
- EC50 ([19]; read-out: EC50): 1.18 µM
- Activity [20]: inactive
- EC50 [20]: > 10 µM
- Activity [21]: 403%
- EC50 ([21]; read-out: EC50): 0.131 µM
- IC50 [22]: 0.253 µM
- IC50 [23]: > 10 µM
- Activity [24]: 550%
- EC50 ([24]; read-out: EC50): 0.0351 µM
- Activity [25]: inactive

Structure (SMILES): COC(=O)[C@H]1[C@@H](OC(=O)c2ccccc2)C[C@@H]2CC[C@H]1N2C [COCAINE]
- IC50 [14]: 0.2 µM
- EC50 ([17]; hek293): Not Active
- Ki [26]: 0.85 µM
- EC50 ([21]; hek293): Not Active
- EC50 ([24]; hek293): Not Active
